Bioassay records deposited in PubChem BioAssay by SRMLSC.
HUVEC inhibit – human endothelial cell proliferation inhibition | AID 648 | HUVEC proliferation, CellTiter-Glo luminescence, 72 h; hits give low values | viability, % at 10 µM (by protocol) | 86,000 compounds, 1.1% hits;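 active = viability at or below 30%; inactive = viability above 30%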;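 note: 100% = median luminescence of DMSO-only cell control wells on each plate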
H69AR inhibit – growth inhibitors of human H69AR lung tumor cells; H69AR lung tumor viability, ATP luminescence, 72 h; hits give low values; viability, % at 10 µM; 85,000 compounds, 6% hits;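 active = viability at or below 40%; inactive = viability above 40%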;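 note: multidrug resistant small cell line overexpressing MRP-1 efflux transporter; 100% = mean luminescence of untreated control wells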
Lung fibro prol – blocks proliferation of human lung fibroblasts; LL 47 human lung fibroblast viability, ATP luminescence; hits give low values; viability, % at 10 µM; 85,000 compounds, 1.1% hits;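 active = viability at or below 50% in the single dose screen; inactive = viability above 50%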;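 note: compound exposure lasted 72 h before the ATP readout; 100% = median luminescence of untreated cell-only wells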
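Times – overnight cell rest, 72 h compound treatment at 37 °C · Test system – human lung fibroblast line LL 47, low passage · Amount – 1,150 cells in each well · Controls – cell-only wells, no compound · Doses – 0.1% DMSO in all compound wells · Measured by – CellTiter-Glo luminescence · Buffer or medium – IMEM plus 15% FBS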
bCat KO growth – beta-catenin-lacking colon tumor cell growth suppression. HCT116 beta-catenin knockout viability, CellTiter-Glo, 60 h; hits give low values. viability, % at 10 µM. 140,000 compounds, 1.5% hits;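 active = viability at or under a set limit, the compound median less 4 SD, cut at about 6% in these data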;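 note: 0% = Hyamine 1622 control at 20 µM and 100% = untreated cell control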
PTEN del growth – growth suppressors of cells with PTEN tumor suppressor deletion | HCT116 PTEN-null viability, CellTiter-Glo, 60 h; hits give low values | viability, % at 10 µM | 140,000 compounds, 1.2% hits | AID 827;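 active = viability at or below a set limit, 4 SD under the median of all tested compounds, cut at about 3.7% in these data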;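 note: PTEN knockout HCT116 line with beta catenin targeted HCT116 as companion control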
* marks the source's active call; other numbers are inactive results; x = no result given. The full list was thinned out, with hits kept by preference.

SMILES | HUVEC inhibit | H69AR inhibit | Lung fibro prol | bCat KO growth | PTEN del growth
COC(=O)C1CCN(C(=O)c2c(-c3ccccc3Cl)noc2C)CC1 | 96.6 | 87.7 | 95.9 | 95.5 | 110.9
COc1ccc(CN2CCN(CC(O)Cn3c4ccccc4c4ccccc43)CC2)cc1 (configuration not stated) | x | x | x | 16.0 | 13.9
CCn1ncc(C2=NOC(C(=O)NCc3ccc(Cl)cc3)C2)c1C (configuration not stated) | 55.6 | 37.0* | 66.7 | 16.6 | 18.3
CCOC(=O)N1CCN(C(=O)CSCC(=O)N=c2sc3ccccc3n2C)CC1 | 99.9 | 88.0 | 99.2 | 99.8 | 99.7
CCOC(=O)c1[nH]c2c(c1C)C(=O)CC(c1ccc(OC)c(OC)c1)C2 (configuration not stated) | 92.8 | 97.7 | 95.8 | 104.7 | 92.9
CCCCC(=O)Nc1ccc(C)c(O)c1 | x | x | x | 96.2 | 84.8
CCCCN1C(=O)C(O)(CC(=O)c2ccccc2OC)c2ccccc21 (configuration not stated) | 99.6 | 92.0 | 99.7 | 87.1 | 100.2
CC1(C)CC(=O)C2=C(C1)OC(/N=C/N1CCOCC1)=C(C#N)C2c1ccccc1 (configuration not stated) | 91.4 | 55.9 | 93.3 | 96.4 | 97.3
COC(=O)C1CCN(C(=O)COc2cc3sc(C)nc3c3sccc23)CC1 | 88.7 | 34.8* | 99.2 | 81.2 | 89.1
COc1ccc(C(=O)Nc2sc3c(c2C(=O)NCc2ccco2)CCCC3)cc1OC | 67.1 | 35.7* | 85.8 | 79.6 | 75.1
CC(=O)Nc1ccccc1O | 95.5 | 89.2 | 97.6 | 94.5 | 104.0
O=C(/C=C/Nc1ccccc1)c1ccccc1 | 80.1 | 94.6 | 99.3 | 103.4 | 97.1
COc1ccc(C2=Nn3c(nnc3-c3ccco3)SC2)cc1 | 65.8 | 20.0* | 78.3 | 73.1 | 59.0
CC1(C)CC(=O)C2=C(C1)OC(N)=C(C#N)C2C#Cc1ccccc1 (configuration not stated) | 42.6 | 1.7* | 79.3 | 19.6 | 18.2
Cc1ccc(NC(=O)COC(=O)C2CC2)c(Br)c1 | x | x | x | 86.1 | 105.9
O=C(CSc1nc2ccc(NC(=O)CSc3nnnn3-c3ccccc3)cc2s1)Nc1ccccc1 | x | x | x | 55.6 | 63.5
Cc1ccc(C2c3c(-c4ccccc4O)n[nH]c3C(=O)N2Cc2ccncc2)cc1 (configuration not stated) | 48.7 | 7.6* | 57.0 | 24.8 | 20.9
Cc1cccc(OCC(=O)N/N=C\c2cc3c(cc2[N+](=O)[O-])OCO3)c1C | 74.7 | 86.0 | 100.0 | 76.4 | 77.2
COCCNC(=O)c1cc2c(=O)n3cccc(C)c3nc2n1C | 51.5 | 26.9* | 73.3 | x | x
O=C(COc1ccc(S(=O)(=O)NC2CCCCC2)cc1)N1CCN(c2cccc(Cl)c2)CC1 | 82.0 | 59.6 | 96.1 | 22.4 | 26.2
CC1=NN(C(=O)c2cccc(Cn3nc(C)c([N+](=O)[O-])c3C)c2)C(O)(C(F)(F)F)C1 (configuration not stated) | x | x | x | 91.8 | 92.6
COc1cc(C2CC(=O)c3c([nH]c(C(=O)OCCOC(C)C)c3C)C2)cc(OC)c1OC (configuration not stated) | x | x | x | 8.1 | 11.0
C/C=C/COC(=O)c1[nH]c2c(c1C)C(=O)CC(c1ccco1)C2 (configuration not stated) | 42.2 | 29.5* | 53.0 | 10.2 | 15.1
CCCC(=O)c1c[nH]c(C(=O)NCc2ccco2)c1 | x | x | x | 98.7 | 102.7
Cn1c(SCC(=O)N/N=C/c2ccc([N+](=O)[O-])s2)nnc1-c1ccccc1 | x | x | x | 1.9* | 1.6*
SMILES | HUVEC inhibit | H69AR inhibit | Lung fibro prol | bCat KO growth | PTEN del growth
COc1ccc(CNCc2cc3c(C(C)(C)C)nn(-c4ccccc4)c3[nH]c2=O)cc1 | 72.1 | 24.1* | 69.4 | 0.5* | 0.6*
Sc1oc(-c2ccccc2)cc1C=Nc1ccccc1 | 69.3 | 25.9* | 102.7 | 91.9 | 94.3
Cc1ccc(OCC(=O)N2CCN(C(=O)Cc3ccccc3)CC2)cc1 | 103.3 | 104.9 | 101.8 | 97.0 | 93.2
COc1ccc(-c2cc(-c3ccc(F)cc3)nc(N3CCN(C)CC3)n2)cc1 | 70.1 | 46.6 | x | 3.3* | 3.4*
O=C(c1ccccc1-c1ccccc1)N1CCN(c2ccccn2)CC1 | 56.0 | 19.2* | 53.3 | 15.5 | 30.9
O=C(Nc1ccccc1)c1cc(S(=O)(=O)N2CCSCC2)ccc1Cl | x | x | x | 90.9 | 83.9
Cn1c(SCC(=O)N(C2CCCCC2)C2CCCCC2)nnc1-c1cccs1 | 81.1 | 20.0* | 75.0 | 70.9 | 68.9
CCc1ccc2[nH]c(=O)c(CN(CCCN3CCOCC3)C(=O)Nc3ccccc3)cc2c1 | 73.1 | 65.4 | 95.1 | 60.8 | 55.9
O=C1CC(c2ccco2)Cc2nc(Nc3nc(-c4ccccc4)c4ccccc4n3)ncc21 (configuration not stated) | 54.5 | x | 25.3* | 3.4* | 3.5*
Cc1ccc(C(=O)C(C(=O)/C=C/c2ccccc2)=C2SCCCS2)cc1 | 23.2* | 2.3* | 32.4* | 2.9* | 3.5*
CCN(CC)S(=O)(=O)c1ccc(NC(=O)C2c3ccccc3Oc3ccccc32)cc1 | x | x | x | 77.9 | 70.3
CCOc1c(Br)cc(C2NS(=O)(=O)N=C3CCCCCN32)cc1OC (configuration not stated) | 93.8 | 34.0* | 85.1 | 29.1 | 37.8
CC(=O)c1ccc(NC(=O)c2ccc3nc(-c4ccco4)c(-c4ccco4)nc3c2)cc1 | 49.0 | 2.4* | 85.6 | 91.2 | 93.0
O=C(c1cc(-c2ccncc2)nc2ccccc12)N1CCN(c2ccccn2)CC1 | 50.8 | 19.4* | 59.6 | 26.2 | 19.8
Cc1ccc(C2(C(F)(F)F)NC(=O)N3CCN=C3S2)cc1 (configuration not stated) | 81.9 | 22.2* | 63.0 | 61.2 | 66.0
CC(C)C(NS(=O)(=O)c1ccccc1)C(=O)OCc1cc([N+](=O)[O-])cc2c1OCOC2 (configuration not stated) | x | x | x | 88.1 | 74.5
CN1CCN(C(=S)NC(=O)c2ccc(C(C)(C)C)cc2)CC1 | x | x | x | 98.1 | 104.9
CCOC(=O)c1ccc(N=CC2=C(O)CC(c3ccco3)CC2=O)cc1 (configuration not stated) | 92.0 | 93.3 | x | x | x
O=C(COc1ccc(-c2ccccc2)cc1)N1CCN(S(=O)(=O)Cc2ccccc2)CC1 | 48.8 | 26.3* | 52.3 | 25.6 | 30.4
CCOC(=O)c1cnc2c(OC)cccc2c1Nc1ccc2c(c1)OCCO2 | x | x | x | 28.2 | 23.0
CSc1nnc(C)c(=O)n1COC(=O)c1ccc(S(=O)(=O)N2CCCC2)cc1 | x | x | x | 88.5 | 102.2
Cc1csc2ncc(C(=O)Nc3ccccc3F)c(=O)n12 | 81.2 | 70.5 | 92.9 | x | x
Cc1ccccc1NC(=O)/C=C/c1ccc([N+](=O)[O-])s1 | x | x | x | 2.0* | 1.4*
Cn1cc([N+](=O)[O-])c(C(=O)Nc2ccc(C(=O)N3CCCCC3)cc2)n1 | x | x | x | 4.1* | 3.5*
Nc1c(C(=O)Nc2nc3ccccc3s2)sc2nc(-c3cccs3)ccc12 | x | x | x | -0.1* | 0.1*
CCc1cc(C(=O)N=Nc2c(O)[nH]c3c(Br)cc(Br)cc23)c2ccccc2n1 | x | x | x | 65.3 | 51.4
COC(=O)Nc1sc2c(c1C(=O)NCc1ccco1)CCC2 | 75.7 | 39.4* | 82.5 | 83.6 | 76.0
Cc1cc(Nc2nc3ccccc3nc2Cl)n(-c2ccccc2)n1 | 47.0 | 35.9* | 78.4 | 20.6 | 15.4
